# Test results as given in ChEMBL document CHEMBL4665633, “Cereblon versus VHL: Hijacking E3 ligases against each other using PROTACs” (Bioorg Med Chem, 2019).
# Calls of active or inactive are those of the source. The rule behind the calls is not given here.
# Tests used:
# Assay type in all cases: cell-based
# [1] = molecular target: T1, Protein cereblon/von Hippel-Lindau disease tumor suppressor (Homo sapiens, UniProt P40337+Q96SW2); assay: Protac activity at VHL/CRBN in human HeLa cells assessed as CRBN protein abundance at 1 uM after 4 hrs by Western blot analysis relative to DMSO
# In short: (§1)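 HeLa cells seeded overnight, then exposed to 1 µM compound (0.1% v/v DMSO final) over a time course. Cells were DPBS-washed and RIPA-lysed with protease inhibitors and benzonase; equal protein was loaded. Immunoblots for CRBN and VHL isoforms were quantified against β-tubulin and reported relative to the averaged 0.1% DMSO vehicle.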
# [2] = molecular target: T1, Protein cereblon/von Hippel-Lindau disease tumor suppressor; assay: Protac activity at VHL/CRBN in human HeLa cells assessed as pVHL30 protein abundance at 10 nM after 4 hrs by Western blot analysis relative to DMSO
# In short: (§2)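 HeLa cells (5 × 10⁵, DMEM + 10% FBS, 37 °C, 5% CO₂, ≤30 passages) seeded overnight, then treated 4 h with compound at single or graded concentrations (0.1% v/v DMSO final). RIPA lysates equalised by Bradford; SDS-PAGE and anti-CRBN/anti-VHL immunoblots; bands normalised to β-tubulin and expressed as % of mean DMSO vehicle. DC₅₀ from fit of band intensity versus log[concentration].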
# [3] = molecular target: T1, Protein cereblon/von Hippel-Lindau disease tumor suppressor; assay: Protac activity at VHL/CRBN in human HeLa cells assessed as pVHL30 protein abundance at 1 uM after 4 hrs by Western blot analysis relative to DMSO; in short: as §1
# [4] = molecular target: T1, Protein cereblon/von Hippel-Lindau disease tumor suppressor; assay: Protac activity at VHL/CRBN in human HeLa cells assessed as CRBN protein abundance at 10 nM after 4 hrs by Western blot analysis relative to DMSO; in short: as §2
# [5] = molecular target: T1, Protein cereblon/von Hippel-Lindau disease tumor suppressor; assay: Protac activity at VHL/CRBN in human HeLa cells assessed as pVHL19 protein abundance at 1 uM after 4 hrs by Western blot analysis relative to DMSO; in short: as §1
# [6] = molecular target: T1, Protein cereblon/von Hippel-Lindau disease tumor suppressor; assay: Protac activity at VHL/CRBN in human HeLa cells assessed as pVHL19 protein abundance at 10 nM after 4 hrs by Western blot analysis relative to DMSO; in short: as §2
# [7] = molecular target: T1, Protein cereblon/von Hippel-Lindau disease tumor suppressor; assay: Protac activity at VHL/CRBN in human HeLa cells assessed as induction of VHL degradation at 1 uM after 4 hrs by Western blot analysis; in short: as §2
# [8] = molecular target: T1, Protein cereblon/von Hippel-Lindau disease tumor suppressor; assay: Protac activity at VHL/CRBN in human HeLa cells assessed as induction of CRBN degradation at 1 uM after 4 hrs by Western blot analysis relative to control; in short: as §2
# [9] = molecular target: T1, Protein cereblon/von Hippel-Lindau disease tumor suppressor; assay: Protac activity at VHL/CRBN in human HeLa cells assessed as CRBN protein abundance after 4 hrs by Western blot analysis relative to DMSO
# In short: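 HeLa cells (DMEM, 10% FBS, penicillin/streptomycin, L-glutamine; 37 °C, 5% CO2) seeded at 5 × 10⁵ per well overnight, then treated in 0.1% v/v final DMSO. Cells were lysed in RIPA with protease inhibitors and benzonase, and equal protein was run on SDS-PAGE/nitrocellulose blots probed with anti-CRBN. Bands were normalised to β-tubulin and expressed relative to mean 0.1% DMSO vehicle.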
# [10] = molecular target: T1, Protein cereblon/von Hippel-Lindau disease tumor suppressor; assay: Protac activity at VHL/CRBN in human HeLa cells assessed as pVHL30 protein abundance at 1 uM after 24 hrs by Western blot analysis relative to DMSO; in short: as §1
# [11] = molecular target: T1, Protein cereblon/von Hippel-Lindau disease tumor suppressor; assay: Protac activity at VHL/CRBN in human HeLa cells assessed as pVHL19 protein abundance after 4 hrs by Western blot analysis relative to DMSO; in short: as §2
# [12] = molecular target: T1, Protein cereblon/von Hippel-Lindau disease tumor suppressor; assay: Protac activity at VHL/CRBN in human HeLa cells assessed as CRBN protein abundance at 1 uM after 24 hrs by Western blot analysis relative to DMSO; in short: as §1
# [13] = molecular target: T1, Protein cereblon/von Hippel-Lindau disease tumor suppressor; assay: Protac activity at VHL/CRBN in human HeLa cells assessed as pVHL19 protein abundance at 1 uM after 24 hrs by Western blot analysis relative to DMSO; in short: as §1
# [14] = molecular target: T1, Protein cereblon/von Hippel-Lindau disease tumor suppressor; assay: Protac activity at VHL/CRBN in human HeLa cells assessed as pVHL30 protein abundance after 4 hrs by Western blot analysis relative to DMSO; in short: as §2
# [15] = molecular target: T1, Protein cereblon/von Hippel-Lindau disease tumor suppressor; assay: Protac activity at VHL/CRBN in HEK293 cells assessed as pVHL30 protein abundance after 4 hrs by Western blot analysis relative to DMSO
# In short: (§3)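 HEK293 cells (DMEM, 10% FBS, penicillin/streptomycin, L-glutamine; 37 °C, 5% CO2; ≤30 passages) seeded at 1 × 10⁶ per well overnight, then treated with compound at 0.1% v/v final DMSO. Cells were lysed in RIPA with protease inhibitors and benzonase, then clarified. Equal Bradford-quantified protein was immunoblotted for CRBN/VHL. Bands were normalised to β-tubulin and expressed as % of mean 0.1% DMSO vehicle.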
# [16] = molecular target: T1, Protein cereblon/von Hippel-Lindau disease tumor suppressor; assay: Protac activity at VHL/CRBN in HEK293 cells assessed as pVHL30 protein abundance at 1 uM after 4 hrs by Western blot analysis relative to DMSO; in short: as §3
# [17] = molecular target: T1, Protein cereblon/von Hippel-Lindau disease tumor suppressor; assay: Protac activity at VHL/CRBN in HEK293 cells assessed as CRBN protein abundance at 1 uM after 4 hrs by Western blot analysis relative to DMSO; in short: as §3
# [18] = molecular target: T1, Protein cereblon/von Hippel-Lindau disease tumor suppressor; assay: Protac activity at VHL/CRBN in HEK293 cells assessed as CRBN protein abundance at 1 uM after 24 hrs by Western blot analysis relative to DMSO; in short: as §3
# [19] = molecular target: T1, Protein cereblon/von Hippel-Lindau disease tumor suppressor; assay: Protac activity at VHL/CRBN in HEK293 cells assessed as pVHL19 protein abundance at 1 uM after 4 hrs by Western blot analysis relative to DMSO; in short: as §3
# [20] = molecular target: T1, Protein cereblon/von Hippel-Lindau disease tumor suppressor; assay: Protac activity at VHL/CRBN in HEK293 cells assessed as pVHL19 protein abundance after 4 hrs by Western blot analysis relative to DMSO; in short: as §3
# [21] = molecular target: T1, Protein cereblon/von Hippel-Lindau disease tumor suppressor; assay: Protac activity at VHL/CRBN in HEK293 cells assessed as pVHL30 protein abundance at 1 uM after 24 hrs by Western blot analysis relative to DMSO; in short: as §3
# [22] = molecular target: T1, Protein cereblon/von Hippel-Lindau disease tumor suppressor; assay: Protac activity at VHL/CRBN in HEK293 cells assessed as pVHL19 protein abundance at 1 uM after 24 hrs by Western blot analysis relative to DMSO; in short: as §3
# [23] = molecular target: T1, Protein cereblon/von Hippel-Lindau disease tumor suppressor; assay: Protac activity at VHL/CRBN in HEK293 cells assessed as CRBN protein abundance after 4 hrs by Western blot analysis relative to DMSO; in short: as §3
# T1 sequence (P40337 whole entry, looked up, canonical isoform): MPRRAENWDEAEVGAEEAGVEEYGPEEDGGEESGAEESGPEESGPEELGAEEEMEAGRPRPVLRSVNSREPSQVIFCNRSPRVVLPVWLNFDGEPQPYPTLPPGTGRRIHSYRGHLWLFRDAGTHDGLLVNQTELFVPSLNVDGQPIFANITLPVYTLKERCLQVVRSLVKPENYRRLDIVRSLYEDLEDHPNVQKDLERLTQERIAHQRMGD
# T1 sequence (Q96SW2 whole entry, looked up, canonical isoform): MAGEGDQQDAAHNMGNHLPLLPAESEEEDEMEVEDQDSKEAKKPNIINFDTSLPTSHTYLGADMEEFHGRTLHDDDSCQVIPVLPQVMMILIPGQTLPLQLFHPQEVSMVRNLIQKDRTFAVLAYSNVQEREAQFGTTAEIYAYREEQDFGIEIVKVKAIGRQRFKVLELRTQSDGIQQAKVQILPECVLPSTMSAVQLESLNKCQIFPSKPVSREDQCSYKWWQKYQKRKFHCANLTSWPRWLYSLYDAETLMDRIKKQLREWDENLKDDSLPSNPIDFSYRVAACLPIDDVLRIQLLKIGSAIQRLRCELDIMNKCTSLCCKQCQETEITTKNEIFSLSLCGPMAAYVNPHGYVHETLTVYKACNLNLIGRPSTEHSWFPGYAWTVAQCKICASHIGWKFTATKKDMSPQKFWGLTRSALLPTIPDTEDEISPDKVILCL
Compound,Activity [1] [%],Activity [2] [%],Activity [3] [%],Activity [4] [%],Activity [5] [%],Activity [6] [%],Activity [7],also measured
Cc1ncsc1-c1ccc(CNC(=O)[C@@H]2C[C@@H](O)CN2C(=O)[C@@H](NC(=O)C2(F)CC2)C(C)(C)C)c(OCCCCC(=O)NCCNc2cccc3c2C(=O)N(C2CCC(=O)NC2=O)C3=O)c1 (some centres undefined),95,64,126,80,134,100,inactive,
Cc1ncsc1-c1ccc(CNC(=O)[C@@H]2C[C@@H](O)CN2C(=O)[C@@H](NC(=O)C2(F)CC2)C(C)(C)C)c(OCCOCCOCCOCCOCCOCC(=O)NCCNc2cccc3c2C(=O)N(C2CCC(=O)NC2=O)C3=O)c1 (some centres undefined),46,76,77,86,103,89,inactive,Activity [8]: 54%
Cc1ncsc1-c1ccc(CNC(=O)[C@@H]2C[C@@H](O)CN2C(=O)[C@@H](NC(=O)COCCOCCOCCOCCOCCOCC(=O)N[C@H](C(=O)N2C[C@H](O)C[C@H]2C(=O)NCc2ccc(-c3scnc3C)cc2)C(C)(C)C)C(C)C)cc1,103,0,1,87,97,97,inactive,Activity [9]: 99%; Activity [10]: 11%; Activity [11]: 100%; Activity [12]: 118%; Activity [13]: 122%; Activity [14]: 0%; Activity [15]: 6%; Activity [16]: 1%; Activity [17]: 102%; Activity [18]: 109%; Activity [19]: 95%; Activity [20]: 95%; Activity [21]: 3%; Activity [22]: 99%; Activity [23]: 100%
Cc1ncsc1-c1ccc(CNC(=O)[C@@H]2C[C@@H](O)CN2C(=O)[C@@H](NC(=O)C2(F)CC2)C(C)(C)SCCOCCOCCOCCOCCOCC(=O)NCCNc2cccc3c2C(=O)N(C2CCC(=O)NC2=O)C3=O)cc1 (some centres undefined),68,87,110,82,112,89,inactive,
O=C1CCC(N2C(=O)c3cccc(NCCOCCOCCNc4cccc5c4C(=O)N(C4CCC(=O)NC4=O)C5=O)c3C2=O)C(=O)N1 (centres undefined),34,95,87,38,100,95,inactive,Activity [9]: 40%; Activity [10]: 102%; Activity [11]: 104%; Activity [12]: 29%; Activity [13]: 107%; Activity [14]: 109%; Activity [15]: 95%; Activity [16]: 99%; Activity [17]: 37%; Activity [18]: 25%; Activity [19]: 97%; Activity [20]: 94%; Activity [21]: 96%; Activity [22]: 99%; Activity [23]: 52%
Cc1ncsc1-c1ccc(CNC(=O)[C@@H]2C[C@@H](O)CN2C(=O)[C@@H](NC(=O)C2(F)CC2)C(C)(C)SCCCCC(=O)NCCNc2cccc3c2C(=O)N(C2CCC(=O)NC2=O)C3=O)cc1 (some centres undefined),81,53,114,82,117,93,inactive,
Cc1ncsc1-c1ccc(CNC(=O)[C@@H]2C[C@@H](O)CN2C(=O)[C@@H](NC(=O)COCCOCCOCCOCCOCCOCCOCCOCCOCC(=O)NCCNc2cccc3c2C(=O)N(C2CCC(=O)NC2=O)C3=O)C(C)(C)C)cc1 (some centres undefined),91,54,91,82,95,99,inactive,

# Now from value to molecule, other results behind:
Activity [1] [%],Activity [2] [%],Activity [3] [%],Activity [4] [%],Activity [5] [%],Activity [6] [%],Activity [7],Compound,also measured
94,53,95,81,103,92,inactive,Cc1ncsc1-c1ccc(CNC(=O)[C@@H]2C[C@@H](O)CN2C(=O)[C@@H](NC(=O)COCCOCCOCCOCCOCC(=O)NCCNc2cccc3c2C(=O)N(C2CCC(=O)NC2=O)C3=O)C(C)(C)C)cc1 (some centres undefined),
94,67,101,91,103,98,inactive,Cc1ncsc1-c1ccc(CNC(=O)[C@@H]2C[C@@H](O)CN2C(=O)[C@@H](NC(=O)COCCOCCOCCOCC(=O)NCCNc2cccc3c2C(=O)N(C2CCC(=O)NC2=O)C3=O)C(C)(C)C)cc1 (some centres undefined),
91,104,89,91,102,94,inactive,Cc1ncsc1-c1ccc(CNC(=O)[C@@H]2C[C@@H](O)CN2C(=O)[C@@H](NC(=O)COCCOCCOCC(=O)NCCNc2cccc3c2C(=O)N(C2CCC(=O)NC2=O)C3=O)C(C)(C)C)cc1 (some centres undefined),
71,76,113,94,115,97,inactive,Cc1ncsc1-c1ccc(CNC(=O)[C@@H]2C[C@@H](O)CN2C(=O)[C@@H](NC(=O)C2(F)CC2)C(C)(C)C)c(OCCOCCOCCOCC(=O)NCCNc2cccc3c2C(=O)N(C2CCC(=O)NC2=O)C3=O)c1 (some centres undefined),
71,75,104,78,121,87,inactive,Cc1ncsc1-c1ccc(CNC(=O)[C@@H]2C[C@@H](O)CN2C(=O)[C@@H](NC(=O)C2(F)CC2)C(C)(C)SCCOCCOCCOCC(=O)NCCNc2cccc3c2C(=O)N(C2CCC(=O)NC2=O)C3=O)cc1 (some centres undefined),
65,50,75,75,100,101,inactive,Cc1ncsc1-c1ccc(CNC(=O)[C@@H]2C[C@@H](O)CN2C(=O)[C@@H](NC(=O)COCCCCCCOCC(=O)NCCNc2cccc3c2C(=O)N(C2CCC(=O)NC2=O)C3=O)C(C)(C)C)cc1 (some centres undefined),
86,80,96,85,97,93,inactive,Cc1ncsc1-c1ccc(CNC(=O)[C@@H]2C[C@@H](O)CN2C(=O)[C@@H](NC(=O)COCCOCCOCCOCCOCCOCC(=O)NCCNc2cccc3c2C(=O)N(C2CCC(=O)NC2=O)C3=O)C(C)(C)C)cc1 (some centres undefined),
